T cruzi repl – blocks replication of Trypanosoma cruzi; T. cruzi beta-gal in NIH3T3, luminescence, 90 h; inhibition, % (concentration not given with the values); 1.4% of 300,000 active;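 active means mean inhibition across valid replicates above about 55%, limit read from the data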;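 further: signal also drops with host cell toxicity which is not excluded here; 0% = plate median of DMSO wells and 100% = zero luminescence signal; higher percent means less beta-gal luminescence so fewer parasites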
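Assay system: NIH/3T3 host cells with β-galactosidase reporter T. cruzi; input: 5,000 host fibroblasts per well; compound: single 50 nL compound addition per well in DMSO; timing: ≥90 h infection period, 3 h prior cell attachment; measured by: GalScreen β-gal luminescence, detergent lysis, 60 min; evaluation: percent inhibition of parasite-derived β-gal signal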
HIF activator – HIF pathway transcriptional activation; U2OS HRE-luciferase reporter, luminescence; normalized: DMSO 0%, desferrioxamine 100%; activation, % at 7.5 µM (by protocol); 0.32% of 300,000 active;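 active means mean activation of at least 10% of the iron chelator positive control signal, with at least half of replicates also reaching 10%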
CSC inhib – cancer stem cell inhibition. 1.1% of 300,000 active. inhibition, % at 7.5 µM. cancer stem cell-like cells viability, luminescence. AID 2717; in the data active means inhibition above about 75%; tested in HMLE shEcad cells
PfHsp90 yeast 2 – inhibits growth of yeast expressing Plasmodium falciparum Hsp90; 0.32% of 310,000 active; inhibition, % at 9.4 µM; AID 504621; S. cerevisiae expressing PfHsp90, BacTiter-Glo ATP, 48 h; yeast lacking PDR1 and PDR3 efflux regulators;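 active means every replicate shows inhibition above about 80%, whatever the replicate mean, limit read from the data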;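 further: 0% = DMSO neutral controls and 100% = 20 µM radicicol positive controls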
SKKanGAS inh – SKKanGAS growth inhibition; S. pyogenes SKKanGAS, kanamycin growth, BacTiter-Glo, 6 h; inhibition, % at 7.5 µM; 1.3% of 300,000 active; AID 1662;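 active means mean replicate score, as percent of positive control median, at least 50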;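 further: strain carries kanamycin resistance gene driven by streptokinase promoter and grows in 40 µg/ml kanamycin; loss of luminescence reflects streptokinase promoter inhibition or plain growth inhibition; 0% = median of DMSO wells and 100% = positive control at its reference dose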
Beta cell apopt – blocks beta cell apoptosis | 0.8% of 300,000 active | INS-1E cytokine-induced death, ATP luminescence, 48 h; percent of positive-control rescue, neutral wells zero | protection from apoptosis, % (concentration not given with the values) | AID 435005;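 active means Every replicate reaches about 75%, or at least half do and their mean reaches it too, limit read from the data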;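 further: 0% = cytokine-treated negative control wells and 100% = positive control rescue; higher means more ATP so stronger rescue from cytokine killing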
Starred values were filed as active, the others as inactive; / = not tested or not shown; + = active, no number. This is a sample that favours compounds with a hit; in the whole collection about 3.6% have one here.

SMILES | T cruzi repl | HIF activator | CSC inhib | PfHsp90 yeast 2 | SKKanGAS inh | Beta cell apopt
CN1C(=O)/C(=C/c2cc(N=Nc3ccccc3)ccc2O)SC1=S | -4 | 1 | + | 29 | 34 | 4
CCn1c(SCC(=O)Nc2nc(-c3ccc(C)cc3)cs2)nnc1-c1ccccc1O | 23 | 0 | / | 2 | 55* | 6
O=C1CCc2cc(S(=O)(=O)NC3CCCCC3)ccc2N1 | / | / | / | -35 | / | 1
Cc1[nH]n(-c2ccccc2)c(=O)c1C(c1ccc(C(=O)O)cc1)c1c(C)[nH]n(-c2ccccc2)c1=O | 0 | 0 | -9 | -11 | -3 | -1
Clc1ccccc1Sc1ccc(-c2ccccn2)s1 | 1 | 0 | -1 | / | 62* | -6
O=C(CNC(=O)c1n[nH]c2ccccc12)Nc1ccc(F)c(F)c1F | / | / | -6 | 12 | / | -4
O=C(Nc1ccccc1)Nc1cccc(-c2cn3cccnc3n2)c1 | -13 | 1 | -4 | -3 | 5 | 10
CN(C)N1C(N)=C(C#N)C(c2ccccc2F)C2=C1CC(C)(C)CC2=O (centres undefined) | 18 | -1 | 1 | 11 | 0 | -5
O=C(O)CCCCCCCCCCP(=O)(c1ccccc1)c1ccccc1 | 23 | 0 | 8 | 0 | / | -3
CC(C)Cc1nnc(NC(=O)c2cccc(S(=O)(=O)N3CCOCC3)c2)s1 | / | / | -11 | -4 | / | -7
CC1=NN(C(N)=S)C(=O)C1N=Nc1ccc(C)cc1C (centres undefined) | 38 | 2 | -14 | / | 4 | 34
CC(=O)c1ccc(NC(=O)COC(=O)c2c3c(nc4ccccc24)/C(=C\c2cccs2)CCC3)cc1 | 43 | 1 | 117* | 27 | 22 | 3
COc1ccc(CCNC(=O)CCNC(=O)c2ccccc2Cl)cc1 | -1 | 0 | / | -5 | 0 | -2
COc1ccc(OC)c(-n2c(SCC(=O)Nc3cccc(S(N)(=O)=O)c3)nc3ccccc3c2=O)c1 | 9 | -9 | -16 | -61 | -7 | -6
Cc1cccc(NC(=O)c2nc[nH]c2C(=O)N[C@@H](CCCCNC(=O)OC(C)(C)C)C(=O)OC(C)(C)C)c1 | 62* | -1 | / | 10 | 91* | 13
Fc1cccc(C2NN=C(c3ccccc3)S2)c1 (centres undefined) | -7 | 0 | 8 | -8 | 0 | 15
CC1=CC(C)(C)n2c(O)c(N=N)c3c(C)c(C)cc1c32 | 10 | 0 | 4 | 20 | 68* | -1
O=C(NCC(c1ccco1)N1CCCC1)c1ccccc1Sc1ccc(C(F)(F)F)cc1[N+](=O)[O-] (centres undefined) | 56* | 0 | -2 | -1 | -2 | 0
N=c1n(CCN2CCCCC2)c2ccccc2n1CC(O)c1cccc(Br)c1 (centres undefined) | 35 | 0 | 22 | 5 | -2 | 73
CCN(CC)C(=O)CSc1nnc2nnc3cc(C)ccc3n12 | 41 | -2 | 11 | 8 | 4 | -19
CCOc1cccc(C2/C(=C(/O)c3ccc4c(c3)CC(C)O4)C(=O)C(=O)N2Cc2ccncc2)c1 (centres undefined) | -5 | 0 | -5 | 12 | 2 | 0
CC(=O)Nc1ccc(NC(=O)CCCSc2nc3ccccc3s2)cc1 | 14 | 0 | 12 | 10 | -7 | -5
NCCCCCC(=O)N/N=C/c1coc2ccccc2c1=O | -25 | 0 | -6 | -4 | -1 | -4
N/C(=C\C(=O)c1cc(Cl)ccc1O)C(Cl)(Cl)Cl | 53 | 1 | 85* | -22 | -10 | 12
CN1CCN(S(=O)(=O)c2cccc(C(=O)Nc3ccccc3N3CCCCC3)c2)CC1 | 7 | 0 | 59 | / | 3 | 6
SMILES | T cruzi repl | HIF activator | CSC inhib | PfHsp90 yeast 2 | SKKanGAS inh | Beta cell apopt
COCCCN1C(=O)c2ccc(C(=O)NCc3ccccn3)cc2C1=O | -11 | 0 | -7 | 2 | 3 | 1
CC(Nc1nc(N2CCNCC2)nc2ccccc12)c1ccccc1 (centres undefined) | 18 | 0 | -13 | 4 | 2 | 5
CCC(Sc1nc(C)cc(C)n1)C(=O)NC1=NN=C(c2ccc(C)cc2)CS1 (centres undefined) | 53 | 0 | 45 | -17 | 10 | 127*
O=C1COc2ccc(S(=O)(=O)N3CCC(C(=O)NCc4ccccc4)CC3)cc2N1 | -13 | 0 | -14 | -13 | -1 | -8
CCN(CC)c1ccc(/C=N/N(c2ccccc2)c2ccccc2)c(O)c1 | 40 | 0 | 53 | 0 | -3 | 95*
O=C(Oc1ccc(NC2=NS(=O)(=O)c3ccccc32)cc1)c1cccnc1 | -8 | 0 | -10 | -32 | 59* | /
CCCNC(=O)COc1cccc(C(=O)NCc2ccccc2)c1 | -10 | 0 | -1 | -8 | -4 | -6
CN(C)c1ccc(/C=C/C=C2/SC(=S)N(c3ccccc3)C2=O)cc1 | 0 | 0 | 82* | 45 | 25 | 20
COc1cccc2c1C(=O)c1c(O)c3c(c(O)c1C2=O)C[C@](O)(C(C)=O)C[C@H]3O[C@@H]1C[C@@H](N)[C@@H](O)[C@@H](C)O1 | 47 | -3 | 74 | -36 | 102* | 44
Cc1ccc(C2CC(c3cccs3)=NN2C(=O)c2ccc(Br)o2)cc1 (centres undefined) | 31 | 1 | 19 | / | 88* | 15
CCn1ccnc1CN(C)Cc1cn(-c2ccc(C)cc2)nc1-c1cccc(C)c1 | 66* | 1 | -2 | 15 | 28 | -2
C(=N\Nc1nc2ccccc2[nH]1)/c1ccc2c(c1)OCCO2 | 34 | -5 | 26 | 24 | 20 | /
CCOCCCN(C(=O)CNC(=O)c1ccco1)C(C(=O)NC1CCCC1)c1cccc(OC)c1 (centres undefined) | -1 | 1 | / | -8 | 4 | -2
O=C1CCc2cccc(O)c2N1 | / | / | / | -17 | / | /
O=C(/C=C/c1cccs1)NC(=S)Nc1ccc(S(=O)(=O)Nc2ccccc2C(F)(F)F)cc1 | 8 | -1 | 43 | -1 | 59* | -7
Cc1cccc(Cc2cnc(NC(=O)c3ccc(C)o3)s2)c1 | -33 | 2 | -2 | -14 | 77* | -3
Fc1cccc(Cl)c1C1Nc2cccc3cccc(c23)N1 | -33 | -1 | -4 | 8 | 25 | /
Cc1ccc(S(=O)(=O)Nc2nc3ccccc3nc2Nc2cccc(S(=O)(=O)N3CCCC3)c2)cc1 | -8 | 1 | 114* | -3 | 66* | 31
O=C(CCCCCNC(=O)c1ccccc1)N=Nc1c(O)[nH]c2c(Br)cc(Br)cc12 | 20 | 0 | 18 | / | 59* | 0
Cc1cc(C)c(OCCCCN(C)C)c(Br)c1 | 70* | 0 | 50 | / | -7 | 4
COC(=O)c1ccc(-c2nc(CN3CCN(Cc4cccc(C)c4)CC3)c(C)o2)cc1 | 57* | 0 | -5 | -20 | 2 | -7
C=CCOc1ccc(/C=C2\SC(=Nc3cccnc3)NC2=O)cc1 | -15 | 84* | 23 | 22 | 9 | 1

Screens (PubChem BioAssay)
